Compound activity deposited in PubChem BioAssay by several laboratories.
H9c2 TAG inh = inhibitors of triacylglycerol accumulation, primary screen, cell-based, uHTS, fluorescence, H9c2; H9c2 cells, Nile Red lipid (TAG) fluorescence; cells loaded with 200 µM oleic acid; inhibition, % at 12.5 µM; 230,000 compounds, 0.66% hits;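 active means pattern-corrected inhibition of lipid staining of at least 50% with the nuclear-stain viability signal not falling by more than 50%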
beta cell repl = inducers of MIN6 beta-cell proliferation, primary screen, ATP luminescence, uHTS; MIN6 cells proliferation, ATPlite luminescence, 48 h; cells starved in 0.2% serum; 100% = growth in 10% serum; proliferation, % at 10 µM; 330,000 compounds, 0.29% hits;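 active means compounds whose signal lies at least 3.5 SD above the mean of all wells on their plate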
iPSC survival up = enhancers of single-cell hiPSC survival, primary screen, ATPlite luminescence; survival enhancement, % at 20 µM; AID 602274, 2012; 360,000 compounds, 0.044% hits; 100% = ROCK inhibitor wells, 0% = DMSO; in the data active means survival enhancement above about 18%;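 further: cells exposed to compounds for 16 hours before the ATP read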
Rev-erbA mod = modulators of Rev-erb alpha DNA binding, primary screen, biochemical, FITC-DNA, fluorescence polarization, uHTS | activity, % at 10 µM | Rev-erbα–FITC-DNA binding, 90 min | AID 1259318, 2017 | Nuclear receptor subfamily 1 group D member 1 (Homo sapiens), P20393 | 370,000 compounds, 0.79% hits;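 active means activity above about 14%, limit read from the data; passing the limit was not always enough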
Target sequence (P20393 whole entry, looked up): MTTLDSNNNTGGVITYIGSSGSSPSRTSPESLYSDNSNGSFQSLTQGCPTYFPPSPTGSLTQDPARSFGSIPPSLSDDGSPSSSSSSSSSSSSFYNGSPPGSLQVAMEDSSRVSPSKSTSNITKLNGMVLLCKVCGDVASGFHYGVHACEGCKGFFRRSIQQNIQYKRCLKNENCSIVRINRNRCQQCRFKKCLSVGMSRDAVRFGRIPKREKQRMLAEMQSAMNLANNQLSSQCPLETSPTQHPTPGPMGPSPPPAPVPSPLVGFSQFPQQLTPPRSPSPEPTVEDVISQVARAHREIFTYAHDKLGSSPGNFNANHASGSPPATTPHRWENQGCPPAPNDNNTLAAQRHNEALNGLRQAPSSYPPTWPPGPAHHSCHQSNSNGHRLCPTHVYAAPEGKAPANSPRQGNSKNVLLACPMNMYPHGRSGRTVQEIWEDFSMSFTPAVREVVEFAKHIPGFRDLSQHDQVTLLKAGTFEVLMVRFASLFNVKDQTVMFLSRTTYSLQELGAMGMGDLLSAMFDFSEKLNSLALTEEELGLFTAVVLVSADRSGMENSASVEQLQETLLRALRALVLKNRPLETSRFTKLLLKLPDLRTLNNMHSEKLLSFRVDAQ
T cruzi repl = inhibitors of intracellular T. cruzi growth, primary screen, luminescence, NIH3T3 host cells. T. cruzi beta-gal in NIH3T3, 90 h. inhibition, % (no concentration beside the values). 300,000 compounds, 1.4% hits;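 active means mean inhibition across valid replicates above about 55%, limit read from the data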;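 further: signal also drops with host cell toxicity which is not excluded here; higher percent means less beta-gal luminescence so fewer parasites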
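Test system: β-gal T. cruzi (Tulahuen C4) inside NIH/3T3 cells / Quantity: 5,000 cells/well / Measured by: luminescence from GalScreen with 0.05% NP40, read after 60 min / Medium: DMEM plus 2% FBS / Measure: parasite load inhibition, % / Reagent: Tulahuen C4 trypomastigotes, 5000/well / Schedule: co-culture of at least 90 h after 3 h attachment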
PG9 binder = binders of HIV-1 gp120 antibody PG9, primary screen, biochemical, TR-FRET; HIV-1 gp120 / PG9 antibody interaction; TR-FRET gp120-PG9 antibody binding; inhibition, % at 6.7 µM; 360,000 compounds, 0.43% hits; AID 624416, 2012; in the data active means inhibition above about 8.5%
Of the large screens only hits and unclear results are named; the others gave an inactive call. Most compounds without a hit are left out; they make up all but 2.9% or so of the library.

CCn1c(/C=C/c2ccccc2[N+](=O)[O-])nc2ccccc2c1=O	none
COc1ccc(N=C2S/C(=C\c3ccc(N4CCOCC4)o3)C(=O)N2CCc2c[nH]c3ccccc23)cc1	iPSC survival up 40.4, T cruzi repl 56.4 (no result: H9c2 TAG inh, Rev-erbA mod, PG9 binder)
Cc1nc(N2CCN(c3ccccn3)CC2)c2c(C)c(C(=O)Nc3ccc(Cl)cc3)sc2n1	none (no result: H9c2 TAG inh)
NS(=O)(=O)c1ccc(CCNc2ncnc3sccc23)cc1	none
Cc1ccccc1-n1nnnc1Sc1nnnn1-c1ccccc1	none (no result: T cruzi repl)
C/C(=N\NC(=O)c1c[nH]c2ccccc12)c1ccco1	none (no result: H9c2 TAG inh)
CN(c1ccccc1)S(=O)(=O)c1ccc(Cl)c(C(=O)Nc2ccc(-c3nc4ccccc4[nH]3)cc2)c1	T cruzi repl 57 (no result: H9c2 TAG inh)
Cc1cc2oc(=O)cc(CNc3ccccc3F)c2cc1O	T cruzi repl 58.6 (no result: H9c2 TAG inh)
CC(C)NCC(O)COC1CCC(C(C)(C)C)CC1 (centres undefined)	T cruzi repl 57
Cc1cccc(/C=C/C(=O)c2ccc(NC3=NCCCS3)cc2)c1	T cruzi repl 55
CC1C(c2ccccc2)N(C)C(c2ccccc2)CC1(O)c1ccc(F)cc1 (centres undefined)	T cruzi repl 57.8 (no result: beta cell repl)
COc1ccc(CN(C)CC(O)COc2ccc(-c3ccccc3)cc2)cc1OC (centres undefined)	T cruzi repl 58 (no result: H9c2 TAG inh)
CN1/C(=C\C=[N+](C)c2ccccc2)C(C)(C)c2ccccc21	T cruzi repl 64 (no result: H9c2 TAG inh)
S=C(NCc1ccccc1)N1CCn2cccc2C1c1ccncc1 (centres undefined)	none
CN1CCN(c2ccc(Cl)cc2NC(=O)c2ccc(S(=O)(=O)N3CCCCCC3)cc2)CC1	none
COc1ccc(Cn2c(-c3ccc(Br)cc3)c[n+]3ccccc23)cc1	T cruzi repl 70.5 (no result: H9c2 TAG inh)
Cc1ccc(NC(=O)c2ccc(C)c(NC3=NC4CS(=O)(=O)CC4S3)c2)cc1C (centres undefined)	none
CN(C)CCCn1c(=O)n(Cc2ccco2)c(=O)c2c3c(sc21)CCCCC3	none
CCOc1cc(N2CCOCC2)c(OCC)cc1NC(=O)CN1CCC(Cc2ccccc2)CC1	T cruzi repl 62 (no result: H9c2 TAG inh)
CCOC(=O)c1cn2nc(-c3ccc(OC)cc3)cc2nc1C1CCN(C(=O)OC(C)(C)C)CC1	T cruzi repl 59
Cc1noc(/C=C/N(C)C)c1S(=O)(=O)N1CCCC(C(=O)NC2CCCCC2)C1 (centres undefined)	T cruzi repl 61.8
O=C(NCCc1nc2ccccc2[nH]1)c1cccc(Br)c1	T cruzi repl 56 (no result: H9c2 TAG inh)
c1cncc(-c2nc3cc4ccccc4cc3[nH]2)c1	none (no result: H9c2 TAG inh)
O=C1CCC(C(=O)N(CCO)Cc2ccccc2)CN1CC1CCCCC1 (centres undefined)	none
O=c1c(Cl)c(Cl)cnn1Cc1ccccc1Cl	none (no result: H9c2 TAG inh, beta cell repl, iPSC survival up)
COc1cc(-c2nc3n(n2)C(c2ccc(F)cc2)C2=C(CCCC2=O)N3)cc(OC)c1OC (centres undefined)	none (no result: H9c2 TAG inh)
C=C(C(=O)c1ccccc1)C(C)C(=C)C(=O)c1ccccc1	H9c2 TAG inh 55 (no result: beta cell repl)
COc1ccc(S(=O)(=O)N2CCCCC2)cc1NC(=O)c1ccc([N+](=O)[O-])o1	T cruzi repl 55
Cc1ccc(C(C)C)c(OCC(=O)NC(=S)Nc2ccccc2N2CCOCC2)c1	none
CC(C)c1ccc(NC(=S)NC2CCN(Cc3ccccc3)CC2)cc1	none (no result: H9c2 TAG inh)
COc1ccc(C(=O)Nc2cccc(OC)c2)cc1	none (no result: H9c2 TAG inh)
Cc1ccc2c(c1)cc(CN(Cc1cccnc1)C(=O)c1ccccc1)c1nnnn12	none
CCN1CCS/C1=C/C=C/C1=[N+](CC)CCS1	T cruzi repl 59 (no result: beta cell repl, Rev-erbA mod, PG9 binder)
Cc1nc(-c2coc3cc(OCC(=O)O)ccc3c2=O)cs1	none (no result: H9c2 TAG inh)
Cc1ccccc1OCC(=O)Nc1cc(S(=O)(=O)N2CCCCC2)ccc1N1CCN(C)CC1	T cruzi repl 57.9 (no result: H9c2 TAG inh)
Cc1ccc([C@@H]2[C@@H]3C(=O)N(C)C(=O)[C@@H]3[C@]3(C)C(=O)N(CCO)CC(=O)N23)o1	none
COc1ccc(/C=N/Nc2nnc(-c3ncc[nH]3)c3ccccc23)cc1	none (no result: H9c2 TAG inh, Rev-erbA mod, PG9 binder)
Cc1cc(N2CCN(C)CC2)nc2ccc(NC(=O)c3ccccc3F)cc12	T cruzi repl 65
CCN(C(=O)COC(=O)/C(C#N)=C/c1ccc(N(C)C)cc1)C1CCS(=O)(=O)C1 (centres undefined)	none (no result: T cruzi repl)
Cc1nc(N2CCOCC2)c2c(C)c(C(=O)Nc3ccc(F)cc3F)sc2n1	none
C/C(=N\NC(=O)COc1ccc(C#N)cc1)c1ccccc1OC(F)F	beta cell repl 6.9 (no result: H9c2 TAG inh)
COC(=O)c1sc(NC(=O)c2ccc([N+](=O)[O-])o2)c(C#N)c1C	T cruzi repl 57
CCOC(=O)Oc1c(OC)cc(C(=O)O[C@@H]2C[C@@H]3CN4CCc5c([nH]c6cc(OC)ccc56)[C@H]4C[C@@H]3[C@H](C(=O)OC)[C@H]2OC)cc1OC	H9c2 TAG inh 60.2 (no result: T cruzi repl)
CCOCCCNC(=O)CN1C(=O)c2cccc3cccc1c23	none (no result: H9c2 TAG inh)
O=C(Nc1cccc(N2C(=O)C=CC2=O)c1)c1cccs1	T cruzi repl 61
Cc1ccc(Sc2ccc(/C=N/O)cc2[N+](=O)[O-])cc1	none
Cc1cc2nnc(SCC(=O)N3C(C)CCCC3C)n2c(N)n1 (centres undefined)	none (no result: H9c2 TAG inh)
Cc1cc(N2CCN(C)CC2)ccc1NC(=O)c1cccc(S(=O)(=O)N2CCc3ccccc3C2)c1	T cruzi repl 75
COc1ccc(NC(=O)c2ccc([N+](=O)[O-])s2)c([N+](=O)[O-])c1	T cruzi repl 63.8
CC1(C)C(=O)Nc2ccccc2N1C(=O)Cn1ncc(Cl)c(Cl)c1=O	T cruzi repl 55
COc1ccc(C2CC(C)(c3ccc(OC)cc3OC)Nc3ccccc3N2)c(OC)c1 (centres undefined)	T cruzi repl 73
COc1ccc(S(=O)(=O)N(C)C[C@H]2Oc3c(NC(=O)Nc4ccc(C(F)(F)F)cc4)cccc3C(=O)N([C@H](C)CO)C[C@@H]2C)cc1	H9c2 TAG inh 56.5 (no result: Rev-erbA mod, T cruzi repl, PG9 binder)
c1ccc(COc2cccc(CNCc3cccnc3)c2)cc1	T cruzi repl 62
O=C(NCCc1ccc(Cl)cc1)c1ccc2nc[nH]c2c1	none
CC(C)NCC(O)COC1C2CC3CC(C2)CC1C3 (centres undefined)	T cruzi repl 62
COc1cccc(CN(C(=O)Cc2c[nH]c3ccccc23)C(C(=O)NC2CCCCC2)c2cccs2)c1 (centres undefined)	T cruzi repl 55 (no result: H9c2 TAG inh)
C=CCN(c1ccccc1)S(=O)(=O)c1cccc(C(=O)NC2CCN(Cc3ccccc3)CC2)c1	T cruzi repl 61
O=C(CCc1ccccc1)NC(c1cccs1)c1cc(Cl)c2cccnc2c1O (centres undefined)	T cruzi repl 66 (no result: beta cell repl)
CCOC(=O)Cc1csc(NC(=O)CCCc2ccccc2)n1	none
CCC(=O)Nc1ccc(NC(=O)c2ccc3ccccc3c2)cc1	none (no result: H9c2 TAG inh)
